From PubChem
This is one part of a sample in which hits are shown more often than they occur.
ABCB6 inh 2 – blocks the human ABCB6 transporter. fluorescence ratio to DMSO, % at 10 µM. AID 602162. Q9NP58. 360,000 compounds, 0.19% hits. K562-ABCB6 porphyrin accumulation, flow cytometry, 1 h; stronger effect = lower value;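 active = fluorescence ratio to DMSO below 75%, the collection mean minus 3 SD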;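 note: signal is porphyrin accumulated inside mitochondria; lower ratio means ABCB6 inhibition with less porphyrin fluorescence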
Target sequence (Q9NP58 whole entry, looked up): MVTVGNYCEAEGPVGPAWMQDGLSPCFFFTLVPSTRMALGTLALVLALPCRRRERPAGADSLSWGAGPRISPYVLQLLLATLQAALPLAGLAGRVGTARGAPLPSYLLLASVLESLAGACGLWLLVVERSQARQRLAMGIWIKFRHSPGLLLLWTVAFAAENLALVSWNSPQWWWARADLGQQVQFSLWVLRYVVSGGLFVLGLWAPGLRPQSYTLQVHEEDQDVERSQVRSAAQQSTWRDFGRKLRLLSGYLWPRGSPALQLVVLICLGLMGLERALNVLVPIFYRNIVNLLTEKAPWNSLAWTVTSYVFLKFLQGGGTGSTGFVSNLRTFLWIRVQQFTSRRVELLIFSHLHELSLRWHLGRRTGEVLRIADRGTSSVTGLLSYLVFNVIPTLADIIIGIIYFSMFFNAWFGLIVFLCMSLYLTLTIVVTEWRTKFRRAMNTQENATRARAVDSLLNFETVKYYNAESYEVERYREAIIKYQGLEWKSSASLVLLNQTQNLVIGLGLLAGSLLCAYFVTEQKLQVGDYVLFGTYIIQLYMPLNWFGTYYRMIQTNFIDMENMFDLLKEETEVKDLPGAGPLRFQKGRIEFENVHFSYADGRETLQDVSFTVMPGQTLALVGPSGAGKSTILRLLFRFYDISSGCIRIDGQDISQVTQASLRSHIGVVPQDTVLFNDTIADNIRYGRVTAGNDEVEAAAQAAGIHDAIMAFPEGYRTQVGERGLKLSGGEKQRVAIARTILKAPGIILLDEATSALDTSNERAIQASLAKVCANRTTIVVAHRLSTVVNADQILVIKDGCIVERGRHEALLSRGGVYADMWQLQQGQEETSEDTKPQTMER
Myeloid diff 2 – myeloid differentiation induction; ER-HoxA9 myeloid progenitors, lysozyme-GFP differentiation, flow cytometry; calls only at 10 µM; 360,000 compounds, 1% hits; AID 624256;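 active = normalized GFP-positive differentiation at or above the plate's own cutoff, the solvent-only control mean plus 3 SD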;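 note: cells exposed to compound for four days before flow analysis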
XiGFP reactiv – activators of X-chromosome reactivation in mouse fibroblasts; XiGFP mouse fibroblasts, % GFP-positive cells imaging, 3 d; cells co-treated with 5-aza-dC sensitizer; scaled so ellipticine positive control = 100%; 360,000 compounds, 0.055% hits; activation, % at 7.58 µM; AID 743238;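 active = mean normalized replicate activation at least 10% and every replicate at or above 10%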
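System: SV40-immortalized XiGFP fibroblast cells, line 68-5-11 / Incubation: 3-day compound exposure, then 15 min fixation at room temperature / Compound: single concentration per compound, delivered by pin transfer / Buffer or medium: DMEM plus 5-aza-dC sensitizer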
Large screens that a line does not name were inactive; ! = repeats disagree.

CN1C[C@H]2[C@@H](c3ccccc31)[C@H](CO)N2C(=O)C1CCCC1	none (no result: ABCB6 inh 2, Myeloid diff 2)
O=C(Nc1ccc2c(c1)[C@H]1C[C@H](CC(=O)N3CCCCC3)O[C@@H](CO)[C@H]1O2)C1CCOCC1	none (no result: ABCB6 inh 2, Myeloid diff 2)
O=C(Cn1cnnn1)OCC(=O)c1ccc(Cl)s1	Myeloid diff 2 active (no result: XiGFP reactiv)
CCOC(=O)C1=C(C)N=c2s/c(=C/c3ccc(OCC(=O)O)cc3)c(=O)n2C1c1ccc(F)cc1 (stereo not given)	Myeloid diff 2 active
O=S(=O)(c1ccccc1)c1cnc(-c2cccnc2)nc1-c1ccccc1	none (no result: XiGFP reactiv)
Cc1noc(C)c1S(=O)(=O)N(C)C[C@H]1OCCCC[C@@H](C)Oc2ccc(NC(=O)NC3CCCCC3)cc2C(=O)N([C@@H](C)CO)C[C@@H]1C	none (no result: ABCB6 inh 2, Myeloid diff 2)
Cc1ccccc1N/C(=N/S(=O)(=O)c1ccccc1)c1ccc(F)cc1	Myeloid diff 2 active
COc1cc(C2C(C#N)=C(N)N(c3cccnc3)C3=C2C(=O)CCC3)ccc1O (stereo not given)	none (no result: XiGFP reactiv)
CC(=O)C1=C(C)NC(SCC(=O)c2ccc(Cl)cc2Cl)=C(C#N)C1c1ccco1 (stereo not given)	none (no result: XiGFP reactiv)
COc1ccc(N2CCN(C(=O)COC(=O)/C=C/c3ccc(OC(F)F)cc3)CC2)cc1	none (no result: Myeloid diff 2)
CO[C@@H](C(=O)N(C)C[C@H]1OCc2ccccc2-c2c(n(C)c3ccccc23)C(=O)N([C@H](C)CO)C[C@H]1C)c1ccccc1	none (no result: ABCB6 inh 2, Myeloid diff 2)
CC(=O)C1=C(C)NC(SCC(=O)c2ccc(Cl)cc2)=C(C#N)C1c1ccco1 (stereo not given)	Myeloid diff 2 active (no result: XiGFP reactiv)
O=C(CN1CCOCC1)N1CC2(C1)[C@H](c1ccccc1)[C@@H](CO)N2Cc1ccccc1	none (no result: ABCB6 inh 2, Myeloid diff 2)
Cc1cccc(N2CCN(C(=O)c3ccc4c(c3)NC(=O)C(CSCc3cccc(F)c3)N4)CC2C)c1 (stereo not given)	Myeloid diff 2 active
CC(C)(C)NC(=O)NC(=O)CN1CCCc2ccccc21	Myeloid diff 2 active
C[C@H](NC(=O)c1ccco1)C(=O)Nc1ccc(C#N)cc1	none
C[n+]1c(-c2ccccc2)cc2c(=Cc3ccccc3)c3ccccc3n21	Myeloid diff 2 inconclusive
CCOC(=O)C1CCN(S(=O)(=O)c2ccc(Cl)cc2)CC1	none
COc1ccc2c3c([nH]c2c1)[C@H](CO)N(C(=O)Nc1ccc(F)cc1)CC31CCN(S(=O)(=O)c2cccc(C)c2)CC1	none (no result: ABCB6 inh 2, Myeloid diff 2)
Cc1cc(C(=O)CN2C(=O)C(=O)N(Cc3ccccc3)C2=O)c(C)n1Cc1ccccc1	none
CC(C)Oc1ccc(S(=O)(=O)N2CCOCC2)cc1NC(=O)CSC(=S)N1CCCC1	Myeloid diff 2 active
C[C@H]1CCCCO[C@@H](CN(C)Cc2ccncc2)[C@@H](C)CN([C@@H](C)CO)C(=O)c2cc(NC(=O)C3CCCCC3)ccc2O1	none (no result: ABCB6 inh 2, Myeloid diff 2)
CC(C)(C)c1ccc(CNC(=O)c2ccc3c(c2)NC(=O)CO3)cc1	Myeloid diff 2 active
C[C@@H]1ON(C)[C@H]2C[C@H]3c4[nH]c5ccccc5c4CCN3C[C@@H]12	Myeloid diff 2 active
CC1(C)CC(NCCN2CCN(C3=CC(=C(C#N)C#N)CC(C)(C)C3)CC2)=CC(=C(C#N)C#N)C1	none
COc1ccc(C2C3=C(CC(C)(C)CC3=O)Nc3c2c(=O)[nH]c2nc(C)nn32)cc1 (stereo not given)	Myeloid diff 2 active (no result: XiGFP reactiv)
Cc1nc(-c2ccccc2)sc1-c1nc(-c2cccnc2)ncc1S(=O)(=O)c1ccccc1	Myeloid diff 2 active (no result: XiGFP reactiv)
CCOc1ccccc1NC(=O)CSc1nnc(Cc2cccn2C)n1-c1ccc(F)cc1	Myeloid diff 2 inconclusive
CCOC(=O)N1CCN(S(=O)(=O)N2CCCC(C(=O)NCc3cccc(OC)c3)C2)CC1 (stereo not given)	Myeloid diff 2 active
O=C(C[C@H]1CC[C@@H]2[C@H](COC[C@@H](O)CN2C(=O)c2ccccn2)O1)N1CCN(c2ccccc2)CC1	none (no result: ABCB6 inh 2, Myeloid diff 2)
COc1ccc(C2=CC3=C(Br)C(=O)C(C)(OC(=O)c4ccco4)C(=O)C3=CO2)cc1 (stereo not given)	Myeloid diff 2 active (no result: XiGFP reactiv)
CC(=O)c1c(C)n(C)c2ccc(OC(=O)c3ccco3)cc12	Myeloid diff 2 active (no result: XiGFP reactiv)
C[C@H]1CN([C@@H](C)CO)C(=O)c2cc(NC(=O)C3CC3)ccc2O[C@@H]1CN(C)Cc1ccncc1	none (no result: ABCB6 inh 2, Myeloid diff 2)
C[C@@H]1CN([C@@H](C)CO)S(=O)(=O)c2ccc(C#Cc3ccccc3F)cc2O[C@H]1CN(C)CC1CCOCC1	none (no result: ABCB6 inh 2, Myeloid diff 2)
O=C(c1ccccn1)N1CC2(C1)[C@H](c1ccccc1)[C@@H](CO)N2Cc1ccc(F)cc1	none (no result: ABCB6 inh 2, Myeloid diff 2)
CC1CCCN(CCCNC(=O)c2ccc3c(c2)N(Cc2ccc(F)cc2)C(=O)c2ccccc2S3=O)C1 (stereo not given)	none
C[C@@H]1CN([C@@H](C)CO)S(=O)(=O)c2ccc(-c3ccccc3F)cc2O[C@H]1CN(C)C(=O)C1CC1	none (no result: ABCB6 inh 2, Myeloid diff 2)
Cc1cc(C)nc(SC2=CS(=O)(=O)c3ccccc32)n1	Myeloid diff 2 active (no result: XiGFP reactiv)
O=C(CN1C(=O)c2ccccc2C1=O)N1CCCCC1	none (no result: XiGFP reactiv)
COc1ccc(C(=O)Nc2ccc(Cl)c(S(=O)(=O)Nc3ccccc3OC)c2)cc1	none
CN(C)c1ccc(C=c2c3cc(O)ccc3n3c2cc(-c2ccccc2)[n+]3C)cc1	Myeloid diff 2 active
CCOC(=O)C1CCN(S(=O)(=O)c2ccc(CC)cc2)CC1	none (no result: XiGFP reactiv)
CC(=O)Nc1ccc(NS(=O)(=O)c2ccc3[nH]c(=O)[nH]c3c2)cc1	Myeloid diff 2 active
C[C@H](CO)N1C[C@H](C)[C@H](CN(C)S(=O)(=O)c2ccc(Cl)cc2)OCCCC[C@H](C)Oc2ccc(NS(=O)(=O)c3ccc(Cl)cc3)cc2C1=O	none (no result: ABCB6 inh 2, Myeloid diff 2)
COc1ccc(CC(=O)Nc2ccc(-c3nc4cc(C)ccc4o3)c(O)c2)cc1OC	none (no result: XiGFP reactiv)
COCC(=O)N1C[C@H](C)[C@@H](OC)CN(C)C(=O)c2ccc(NC(=O)Nc3cccc(F)c3)cc2OC[C@H]1C	none (no result: ABCB6 inh 2, Myeloid diff 2)
O=C(O)CCN1C(=O)/C(=C/c2ccc(-c3nc4ccccc4s3)o2)SC1=S	Myeloid diff 2 active (no result: XiGFP reactiv)
CN(CC(=O)NCc1ccco1)S(=O)(=O)c1ccc(F)cc1	none
COc1ccc(S(=O)(=O)Cc2ccc(C(=O)N3CCC(C(N)=O)CC3)o2)cc1	none
O=S1(=O)C=C(Sc2nnc(-c3ccccc3)o2)c2ccccc21	Myeloid diff 2 inconclusive (no result: XiGFP reactiv)
COc1ccc2c3c([nH]c2c1)[C@@H](CO)N(C)CC31CN(C(=O)c2cccnc2)C1	none (no result: ABCB6 inh 2, Myeloid diff 2)
COc1ccc(C(=O)Nc2ccc(N3CCCC3)cc2)cc1	Myeloid diff 2 active (no result: XiGFP reactiv)
O=C1COc2ccc(C(=O)NCc3ccc4c(c3)OCO4)cc2N1	none (no result: XiGFP reactiv)
Cc1nc(N2CCN(c3ccccc3)CC2)nc2c1C(=O)CC(C)C2 (stereo not given)	none (no result: XiGFP reactiv)
Cc1noc(C)c1NC(=O)N(C)C[C@H]1OCCCC[C@@H](C)Oc2ccc(NS(=O)(=O)c3c(C)noc3C)cc2C(=O)N([C@@H](C)CO)C[C@H]1C	none (no result: ABCB6 inh 2, Myeloid diff 2)
CCCNC(=O)N1C[C@@H](C)[C@@H](OC)CN(C)C(=O)c2ccc(NS(=O)(=O)CC(F)(F)F)cc2OC[C@H]1C	none (no result: ABCB6 inh 2, Myeloid diff 2)
COCC(C)n1c(-c2ccc3c(c2)NC(=O)CO3)csc1=Nc1ccc(OC(F)F)cc1 (stereo not given)	Myeloid diff 2 active!
CCN(CC)c1ccc(C(=O)OCC(=O)N(C(C)C)C(C)C)cc1	none
CCOC(=O)C1=C(C)N=c2s/c(=C/c3ccc(OCC(=O)O)cc3)c(=O)n2C1c1ccc(SC)cc1 (stereo not given)	none (no result: XiGFP reactiv)
COc1ccc(NC(=O)N(C)C[C@@H]2Oc3c(NC(=O)c4cnccn4)cccc3C(=O)N([C@@H](C)CO)C[C@@H]2C)cc1	none (no result: ABCB6 inh 2, Myeloid diff 2)
O=C(C1CCCC1)N1CC(=O)N2[C@H](C1)[C@H](c1ccc(C#CC3CCCC3)cc1)[C@@H]2CO	none (no result: ABCB6 inh 2, Myeloid diff 2)
